The results in this text go back to paper PMC8556866 (Bioorganic Chemistry, 2021).

The test system of one assay is HPAepiC cells. Put plainly: ROS-induced cell death. The conditions noted are these: 50 μM H2O2 in HPAepiC cells; 10 μM ebselen/EBs, NAC 10 mM, 24 h. The assay is classed as cell-based. In outline:
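HPAepiC cells were exposed to 50 μM H₂O₂ for 1 h, then washed three times with fresh medium. Medium with 10 μM test compound or 10 mM NAC was added for 24 h before cell death was assessed.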

Assay [1] concerns the target T1, SARS-CoV-2 Mpro (Severe acute respiratory syndrome coronavirus 2, UniProt P0DTD1). The assay is classed as binding.
For another assay, the system named is SARS-CoV-2 virus. The assay is classed as cell-based. The conditions noted are these: read-out: IC50 of inhibition of SARS-CoV-2 viral replication.
For assay [2], the target named is T1, SARS-CoV-2 Mpro. The assay is described as follows: biochemical. To be noted: read-out: %Inhibition @0.3 μM.
For assay [3], the target named is T1, SARS-CoV-2 Mpro. Put plainly: HPLC assay for inhibition of Mpro. The assay is classed as biochemical. To be noted: 0.3 μM compound, Mpro 0.2 μM; about 70% hydrolysis with Mpro alone.
Assay [4] concerns intracellular reactive oxygen species (ROS) in HPAepiC cells. Put plainly: Intracellular ROS measurement with DCFH-DA after H2O2. The format is cell-based. The conditions noted are these: 50 μM H2O2 in HPAepiC cells; 10 μM ebselen/EBs, NAC 10 mM. In outline:
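HPAepiC cells were cultured 24 h in 35-mm dishes, exposed to 50 μM H₂O₂ for 1 h and washed three times. They were then given 10 μM test compound for 24 h, with 10 mM NAC as positive control. Cells were loaded with 10 μM DCFH-DA for 30 min at 37 °C in the dark, washed with PBS and imaged confocally (Ex 488 nm, Em 520–570 nm). Relative fluorescence intensity was scored.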

For orientation: IC50 means the concentration that gives 50% inhibition. Broadly, the inhibition is the drop in the measured response relative to a control, in per cent.

On to `O=c1c2ccccc2[se]n1-c1ccccc1` [Ebselen], for which the “ROS induced cell death” value in the assay on HPAepiC cells was “dramatically decreased”. In addition, at SARS-CoV-2 Mpro [1], the “covalent binding to Mpro (peptide modified)” value is on record as “identified to bind to ebselen”. Further, the IC50 with SARS-CoV-2 virus was 24.6 µM. Besides, the inhibition at 0.3 µM at SARS-CoV-2 Mpro [2] amounted to 61.2 ± 0.76%. On SARS-CoV-2 Mpro [3], this compound displayed a substrate hydrolysis of 30%. Besides, in assay [4], the “intracellular ROS level (DCFH-DA fluorescence)” value was “dramatically decreased”.
`CC(=O)N[C@@H](CS)C(=O)O` [NAC, N-Acetyl-L-cysteine]: the “ROS induced cell death” value with HPAepiC cells is on record as “reversed the cytotoxicity induced by ROS”. For the same compound, in assay [4], the “intracellular ROS level (DCFH-DA fluorescence)” value was “scavenged the intracellular ROS”.
